Here are results for 33 molecules from ChEMBL document CHEMBL1136605, “Synthesis and biological activities of novel beta-carbolines as PDE5 inhibitors” (Bioorg Med Chem Lett, 2003).

Molecules are shown by their SMILES.

Experiment [1] deals with T1, cGMP-specific 3',5'-cyclic phosphodiesterase (Homo sapiens, UniProt O76074). Kind of experiment: Inhibitory activity against PDE5 from human corpus cavernosum.
Experiment [2] addresses T1, cGMP-specific 3',5'-cyclic phosphodiesterase. The experiment can be described thus: Inhibition of PDE5 (Phosphodiesterase) from human corpus cavernosum. The method in brief: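 Enzyme was PDE5 from human corpus cavernosum. Compounds were serially diluted in 100% DMSO and added to assay buffer at 2% DMSO final. […] Ki was derived, with IC50 instead for a few compounds. Values are means of three experiments.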

The target in experiment [3] is Phosphodiesterase 2 and 5 (PDE2 and PDE5) (Homo sapiens) (UniProt O76074+O00408). The experiment can be described thus: Relative inhibition of PDE2 and PDE5 from human corpus cavernosum. It counts as protein assay. An outline of the steps: (§1)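 Ratio of inhibition of a second human PDE to that of PDE5 from corpus cavernosum. PDE2 was from corpus cavernosum and PDE6 from retinal cone. Compounds were diluted in DMSO to 2% DMSO final. Ki was determined for each enzyme.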

For a further experiment, the species on record is Homo sapiens. Kind of experiment: Relative inhibition of PDE6 from human retinal cone and PDE5 from human corpus cavernosum. An outline of the steps: as §1
Another experiment has as its system Canis familiaris. Kind of experiment: In vivo increased intracavernosal pressure in dogs after intravenous dose. In kind it is functional, Canis lupus familiaris. An outline of the steps:
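Ascending intravenous doses given at 40-min intervals after control responses were established. Intracavernosal pressure (ICP) was evoked 15 min after each dose by pelvic nerve electrical stimulation at the same setting. Effect was taken as the ICP area under the curve at each stimulation minus the control-response AUC.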

In experiment [1], `CC(=O)Nc1cccc(-c2ccc(C(=O)N3CCc4c([nH]c5ccccc45)C3c3ccc4c(c3)OCO4)o2)c1` (stereo not given) returned a Ki of 0.0506 µM. Regarding `COc1ccc(-c2cnc(N3CC(O)c4c([nH]c5ccccc45)C3c3ccc4c(c3)OCO4)nc2)cc1OC` (stereo not given), the Ki in experiment [1] is more than 0.1 µM. Same read-out and setting: then `FC(F)(F)c1cccc(-c2ccc(CN3CCc4c([nH]c5ccccc45)C3c3ccc4c(c3)OCO4)o2)c1` (stereo not given), with 0.85 µM. In experiment [2], `O=C(c1ccc(-c2ccc(Cl)cc2[N+](=O)[O-])o1)N1CCc2c([nH]c3ccccc23)[C@H]1c1ccc2c(c1)OCO2` displayed an IC50 of 0.067 µM.

In experiment [1], `O=C(c1ccc(-c2ccccc2[N+](=O)[O-])o1)N1CCc2c([nH]c3ccccc23)C1c1ccc2c(c1)OCO2` (stereo not given) displayed a Ki of 0.219 µM. Regarding `O=C(O)CCCC(=O)Nc1cccc(-c2ccc(C(=O)N3CCc4c([nH]c5ccccc45)C3c3ccc4c(c3)OCO4)o2)c1` (stereo not given), the IC50 in experiment [2] is 0.095 µM. Consider `COc1ccc(-c2cnc(N3CCc4c([nH]c5ccccc45)C3c3ccc4c(c3)CCO4)nc2)cc1` (stereo in doubt; 8f), for which, in experiment [1], the affinity, expressed as Ki, was 0.189 µM.

In experiment [1], `O=C(c1ccc(-c2cccc(C(F)(F)F)c2)o1)N1CCc2c([nH]c3ccccc23)C1c1ccc2c(c1)OCO2` (stereo not given) had a Ki of 0.126 µM. In experiment [1], `Cc1ccc(-c2cnc(N3CCc4c([nH]c5ccccc45)C3c3ccc4c(c3)OCO4)nc2)cc1` (stereo not given) gave a Ki of 0.543 µM. For `COc1ccc(-c2cnc(N3CCc4c([nH]c5ccccc45)C3c3ccc(OC)c(OC)c3)nc2)cc1` (stereo not given), the Ki in experiment [1] was more than 10 µM. As to `O=C(c1ccc(-c2ccccc2)o1)N1CCc2c([nH]c3ccccc23)C1c1ccc2c(c1)OCO2` (stereo not given), in experiment [2], half-maximal inhibition (IC50) required 0.75 µM. Take `COc1ccc(-c2cnc(N3CCc4c([nH]c5ccccc45)C3c3ccc4c(c3)OCO4)nc2)cc1` (stereo in doubt; 15a): the affinity in experiment [1], expressed as Ki, was 0.246 µM. Consider `CN1CCN(C(=O)c2ccc(-c3ccc(C(=O)N4CCc5c([nH]c6ccccc56)C4c4ccc5c(c4)CCO5)o3)cc2)CC1` (stereo not given), for which, in experiment [1], the Ki was determined as 0.00811 µM. Also, the Selectivity in experiment [3] is more than 10000; in the experiment filed under Homo sapiens it was 119. `O=C(c1ccc(-c2cccc([N+](=O)[O-])c2)o1)N1CCc2c([nH]c3ccccc23)C1c1ccc2c(c1)OCO2` (stereo not given) registered a Ki in experiment [1] of 0.13 µM.

Regarding `Cc1ncc(-c2cnc(N3CCc4c([nH]c5ccccc45)C3c3ccc4c(c3)CCO4)nc2)n1C` (stereo not given), the Selectivity in experiment [3] was more than 4000; in the experiment filed under Homo sapiens it was 187.

Take `O=C(O)CCCC(=O)Nc1ccc(-c2ccc(C(=O)N3CCc4c([nH]c5ccccc45)C3c3ccc4c(c3)OCO4)o2)cc1` (stereo not given): in experiment [2], the IC50 stood at 0.1 µM. Molecule `Clc1ccc(-c2cnc(N3CCc4c([nH]c5ccccc45)C3c3ccc4c(c3)OCO4)nc2)cc1` (stereo not given) had a Ki in experiment [1] of 0.126 µM. In experiment [1], `O=C(c1ccc(-c2ccc([N+](=O)[O-])cc2)o1)N1CCc2c([nH]c3ccccc23)C1c1ccc2c(c1)OCO2` (stereo not given) registered a Ki of 0.0775 µM.

In the case of `CCCc1nn(C)c2c(=O)[nH]c(-c3cc(S(=O)(=O)N4CCN(C)CC4)ccc3OCC)nc12`, the ED50 in the experiment on Canis familiaris was 0.0051 mg/kg. On to `Oc1ccc(-c2cnc(N3CCc4c([nH]c5ccccc45)C3c3ccc4c(c3)CCO4)nc2)cc1` (stereo not given), for which affinity in experiment [1] was put at a Ki of 0.154 µM.

`O=C(c1ccc(-c2ccccn2)o1)N1CCc2c([nH]c3ccccc23)C1c1ccc2c(c1)CCO2` (stereo not given) showed a Ki in experiment [1] of 0.0323 µM. Also, the Selectivity in experiment [3] stood at 308; in the experiment listed under Homo sapiens it was 32. With `COc1ccc(-c2cnc(N3CCc4c([nH]c5ccccc45)C3c3ccc4c(c3)CCO4)nc2)cc1` (stereo in doubt; 15f), in experiment [1], the Ki is 0.188 µM. Regarding `O=C(c1ccc(-c2ccc(Cl)cc2[N+](=O)[O-])o1)N1CCc2c([nH]c3ccccc23)[C@@H]1c1ccc2c(c1)OCO2`, in experiment [2], the IC50 was more than 10 µM. Same read-out and setting: then `O=C(c1ccc(-c2ccc(Cl)cc2[N+](=O)[O-])o1)N1CCc2c([nH]c3ccccc23)C1c1ccc2c(c1)OCO2` (stereo not given), with 0.105 µM. Consider `Nc1cccc(-c2ccc(C(=O)N3CCc4c([nH]c5ccccc45)C3c3ccc4c(c3)OCO4)o2)c1` (stereo not given), for which, in experiment [1], the affinity corresponds to a Ki of 0.179 µM.

`O=C(c1ccc(-c2cccc([N+](=O)[O-])c2)o1)N1CCc2c(sc3ccccc23)C1c1ccc2c(c1)OCO2` (stereo not given): the Ki in experiment [1] was more than 5 µM. For `CS(=O)(=O)c1ccc(-c2cnc(N3CCc4c([nH]c5ccccc45)C3c3ccc4c(c3)OCO4)nc2)c([N+](=O)[O-])c1` (stereo not given), the Ki in experiment [1] stood at 0.132 µM.

`COc1ccc(-c2cnc(N3CCc4c([nH]c5ccccc45)C3c3ccc4c(c3)OCO4)nc2)cc1` (stereo in doubt; 8a): the Ki in experiment [1] was 0.246 µM. `COc1ccc(-c2cnc(N3CC(=O)c4c([nH]c5ccccc45)C3c3ccc4c(c3)OCO4)nc2)cc1` (stereo not given) yielded an ED50 with Canis familiaris of 0.173 mg/kg. Also, in experiment [1], the affinity corresponds to a Ki of 0.018 µM. In turn, `Nc1ccc(-c2ccc(C(=O)N3CCc4c([nH]c5ccccc45)C3c3ccc4c(c3)OCO4)o2)cc1` (stereo not given) registered a Ki in experiment [1] of 0.123 µM. As for `COc1ccc(-c2cnc(N3CC(=O)c4c([nH]c5ccccc45)C3c3ccc4c(c3)OCO4)nc2)cc1OC` (stereo not given), the Selectivity in experiment [3] was determined as 23000; in the experiment filed under Homo sapiens it was 4. On to `c1ccc2c3c([nH]c2c1)C(c1ccc2c(c1)CCO2)N(c1ncc(-c2ccc(OCCN4CCCC4)cc2)cn1)CC3` (stereo not given), for which the Ki in experiment [1] is more than 1 µM. Consider `CC(=O)Nc1ccc(-c2ccc(C(=O)N3CCc4c([nH]c5ccccc45)C3c3ccc4c(c3)OCO4)o2)cc1` (stereo not given), for which the Ki in experiment [1] amounted to 0.0642 µM.
